Published values pooled from the literature.
Each line is one published result; the experiments were not run side by side.
Target: G protein-coupled receptor kinase 4 (GRK4, Homo sapiens, UniProt P32298)

| Compound | effect on | action | technique | tested at | quantity | result |
| --- | --- | --- | --- | --- | --- | --- |
| O=C(N[C@H]1CCCCC/C=C\C2C[C@@]2(C(=O)O)NC(=O)[C@@H]2C[C@@H](Oc3ccncc3)CN2C1=O)OC1CCCC1 (some centres unmarked) | binding | – | competition with immobilised ligand | 1 µM | remaining binding | 80% |
| Nc1ncnc2occ(-c3ccc(NC(=O)Nc4cc(C(F)(F)F)ccc4F)cc3)c12 | cell-free assay | inhibitor | – | 20 µM | remaining signal | 89% |
| CN(C)C1CCN(CC#Cc2nn(C3CCCC3)c3nc(NCc4ccccc4)ncc23)C1 (centres unmarked) | enzyme activity | inhibitor | FRET | 10 µM | inhibition | -6% |
| O=C1Nc2ccc(Cl)cc2C1=Cc1cc(Cl)c(O)c(Cl)c1 | cell-free assay | – | – | 0.5 µM | remaining signal | 108% |
| Cc1sc(C(=O)NC2COC2)cc1-n1cc(NC(=O)Nc2c(F)cccc2Cl)cn1 | enzyme activity | inhibitor | – | 10 µM | remaining activity | 113% |
| O=c1nc(-c2ccccn2)sc2ccccc12 | binding | – | competition with immobilised ligand | 1 µM | remaining binding | 100% |
| Cc1ccc(C(=O)Nc2ccc(CN3CCN(C)CC3)c(C(F)(F)F)c2)cc1C#Cc1cnc2cccnn12 | enzyme activity | inhibitor | – | 23.5 nM | remaining activity | 96% |
| COc1cc2ncnc(Nc3ccc(Oc4ccccc4)c(C)c3C)c2cc1OC | enzyme activity | inhibitor | – | 1 µM | inhibition | -4% |
| CCN(CC)CCNC(=O)c1c(C)[nH]c(/C=C2\C(=O)Nc3ccc(F)cc32)c1C | cell-free assay | – | – | 0.5 µM | remaining signal | 75.8% |
| CN(C)CC#Cc1ccc(OCCCc2sc(N3CCc4cccc(C(=O)Nc5nc6ccccc6s5)c4C3)nc2C(=O)O)c(F)c1 | cell-free assay | – | competition with immobilised ligand | 1 µM | remaining binding | 100% |
| O=C1NC(=O)c2cc(Nc3ccc(F)cc3)c(Nc3ccc(F)cc3)cc21 | cell-free assay | – | – | 0.5 µM | remaining signal | 103% |
| CC(C)(C)c1nc2c(s1)c1nc(N)ncc1c1ccc(NS(=O)(=O)c3c(F)cccc3F)c(F)c12 | enzyme activity | inhibitor | radiometric | 1 µM | remaining activity | 70% |
| CC(=O)N1CCC(c2ccc(C(=O)NC(=N)N)cc2C(F)(F)F)CC1 | cell-free assay | – | competition with immobilised ligand | 1 µM | remaining binding | 100% |
| CCCS(=O)(=O)Nc1ccc(F)c(C(=O)c2c[nH]c3ncc(-c4ccc(Cl)cc4)cc23)c1F | enzyme activity | inhibitor | – | 1 µM | inhibition | < 10% |
